# Where “and” joins values, the source holds several entries; their conditions need not be identical. Equal values may be shown once.
# Legend:
# Mus musculus [1] = test: Antitumor activity was tested in mice and percent increase of life span at a dose of 100 ug/kg was reported; assay type: functional
# How it was run: (§1)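 B16BL6 cells were cultured as monolayers, and 10⁶ cells were injected ip on day 0 into female BDF1 mice (4-6 weeks, 8 per group). Drug in dimethylacetamide was diluted in DMA/Cremophor/water (1:5:44) and 0.1 mL given ip on days 1, 5 and 9. %ILS came from median survival of dying animals; 90-day survivors were counted; mean weight change covered days 1-10.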
# Mus musculus [2] = species: Mus musculus; test: Hematological effects in female CDF1 mice at the dose of 50 ug, in platelet cells; assay type: functional
# How it was run: (§2)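 Non-tumor-bearing female CDF1 mice, 10 per group. Drugs were dissolved in DMSO, diluted in 30% DMSO/0.5% glucose, and given as a single ip dose on day 1 (doses per kg). Blood was sampled on day 27 for WBC, platelet, RBC and MCHC counts. Values are medians of 10 mice.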
# T47D = test: cytotoxicity against NCI tumor panel, T-47D breast cancer cell line; assay type: functional, cell-based; details: Homo sapiens
# How it was run: (§3)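 Performed by NCI with the sulforhodamine B (SRB) method on its human tumour cell panel, using a 48-h drug incubation.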
# A549 = test: Cytotoxicity against NCI tumor panel, A-549/ATCC non small-cell lung cancer cell line; assay type: functional, cell-based; details: Homo sapiens
# How it was run: (§4)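 NCI cell-line panel screen run by the National Cancer Institute; sulforhodamine B (SRB) readout after 48-h drug incubation.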
# MDA-MB-435 = test: Cytotoxicity against NCI tumor panel, MDA-MB-435 breast cancer cell line; assay type: functional, cell-based; details: Homo sapiens; how it was run: as §3
# U-251 = test: Cytotoxicity against NCI tumor panel, U251 CNS cancer cell line; assay type: functional, cell-based; details: Homo sapiens; how it was run: as §3
# MCF7 = test: Cytotoxicity against NCI tumor panel, MCF-7 breast cancer cell line; assay type: functional, cell-based; details: Homo sapiens; how it was run: as §3
# SF-268 = test: Cytotoxicity against NCI tumor panel, SF-268 CNS cancer cell line; assay type: functional, cell-based; details: Homo sapiens; how it was run: as §3
# CAKI-1 = test: Cytotoxicity against NCI tumor panel, CAKI-1 renal cancer cell line; assay type: functional, cell-based; details: Homo sapiens; how it was run: as §4
# UACC-257 = test: Cytotoxicity against NCI tumor panel, UACC-257 melanoma cancer cell line; assay type: functional, cell-based; details: Homo sapiens; how it was run: as §3
# HL-60 = test: Cytotoxicity against NCI tumor panel, HL-60(TB) leukemia cell line; assay type: functional, cell-based; details: Homo sapiens; how it was run: as §4
# SK-OV-3 = test: cytotoxicity against NCI tumor panel, SK-OV-3 ovarian cancer cell line; assay type: functional, cell-based; details: Homo sapiens; how it was run: as §3
# SW-620 = test: Cytotoxicity against NCI tumor panel, SW_620 colon cancer cell line; assay type: functional, cell-based; details: Homo sapiens; how it was run: as §3
# Mus musculus [3] = species: Mus musculus; test: Mean body weight change between 1-10 days; assay type: functional
# How it was run: (§5)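 Female BDF1 mice (4-6 weeks old, 8 per group) were inoculated ip with 10⁶ B16BL6 melanoma cells on day 0. Drugs in dimethylacetamide were diluted in DMA:Cremophor:water (1:5:44) and given ip at 0.1 mL on days 1, 5 and 9 (doses per kg). Read-outs were %ILS = (T/C − 1) × 100 on median survival of dying animals only, mean body weight change from day 1 to day 10 (g/mouse), and 90-day survivors.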
# CCRF-CEM = test: Cytotoxicity against NCI tumor panel, CCRF-CEM leukemia cell line; assay type: functional, cell-based; details: Homo sapiens; how it was run: as §4
# MDA-N = test: Cytotoxicity against NCI tumor panel, MDA-N breast cancer cell line; assay type: functional, cell-based; details: Homo sapiens; how it was run: as §3
# UO-31 = test: Cytotoxicity against NCI tumor panel, U031 renal cancer cell line; assay type: functional, cell-based; details: Homo sapiens; how it was run: as §3
# Hs-578T = test: Cytotoxicity against NCI tumor panel, HS 578T breast cancer cell line; assay type: functional, cell-based; details: Homo sapiens; how it was run: as §3
# HOP-92 = test: Cytotoxicity against NCI tumor panel, HOP-92 non small-cell lung cancer cell line; assay type: functional, cell-based; details: Homo sapiens; how it was run: as §4
# OVCAR-8 = test: Cytotoxicity against NCI tumor panel, OVCAR-8 ovarian cancer cell line; assay type: functional, cell-based; details: Homo sapiens; how it was run: as §3
# OVCAR-3 = test: Cytotoxicity against NCI tumor panel, OVCAR-3 ovarian cancer cell line; assay type: functional, cell-based; details: Homo sapiens; how it was run: as §3
# RPMI-8226 = test: Cytotoxicity against NCI tumor panel, RPMI-8226 leukemia cell line; assay type: functional, cell-based; details: Homo sapiens; how it was run: as §3
# [4] = Minimal drug concentration necessary to inhibit incorporation of [3H]thymidine in U937 Leukemia cells; assay type: functional, cell-based, Homo sapiens
# Mus musculus [5] = test: Antitumor activity in mice bearing B16BL6 melanoma at a dose of 100 ug/kg; survivors for 90 days was reported; assay type: functional; how it was run: as §1
# TK-10 = test: Cytotoxicity against NCI tumor panel, TK10 renal cancer cell line; assay type: functional, cell-based; details: Homo sapiens; how it was run: as §3
# PC-3 = test: Cytotoxicity against NCI tumor panel, PC-3 prostate cancer cell line; assay type: functional, cell-based; details: Homo sapiens; how it was run: as §3
# SK-MEL-28 = test: Cytotoxicity against NCI tumor panel, SK-MEL28 melanoma cancer cell line; assay type: functional, cell-based; details: Homo sapiens; how it was run: as §3
# Mus musculus [6] = species: Mus musculus; test: Hematological effects in female CDF1 mice at the dose of 50ug, in white blood cells; assay type: functional; how it was run: as §2
# Mus musculus [7] = species: Mus musculus; test: Mice bearing B16BL6 leukemia at a dose 100; assay type: functional; details: in the assay text read “melanoma” for “leukemia”; how it was run: as §5
# Mus musculus [8] = test: Antitumor activity in mice bearing L1210 Leukemia at a dose of 30 ug/kg; survivors for 60 days was reported; assay type: functional
# How it was run: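 Female CDF1 mice, 10 per group, got 100 L1210 cells ip on day 0. Drug in DMSO was diluted with 30% DMSO in 0.5% glucose and dosed ip on days 1, 5 and 9. Long-term (60-day) survivors are given as percent of the group.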
# LOX IMVI = test: Cytotoxicity against NCI tumor panel, […] melanoma cancer cell line; assay type: functional, cell-based; details: Homo sapiens; how it was run: as §3
# Mus musculus [9] = species: Mus musculus; test: Mean corpuscular haemoglobin concentration; assay type: functional
# How it was run: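 Non-tumour-bearing female CDF1 mice, 10 per group. Drug was dissolved in DMSO, diluted in 30% DMSO/0.5% glucose, and given as a single ip dose on day 1. Blood was sampled on day 27 for WBC, platelet, RBC and MCHC measurements. Values are medians of 10 mice, with saline or vehicle controls.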
# SR = test: Cytotoxicity against NCI tumor panel, SR leukemia cell line; assay type: functional, cell-based; details: Homo sapiens; how it was run: as §3
# IGROV-1 = test: Cytotoxicity against NCI tumor panel, IGROV1 ovarian cancer cell line; assay type: functional, cell-based; details: Homo sapiens; how it was run: as §3
# NCI-H23 = test: Cytotoxicity against NCI tumor panel, NCI-H 23 non small-cell lung cancer cell line; assay type: functional, cell-based; details: Homo sapiens; how it was run: as §3
# Mus musculus [10] = species: Mus musculus; test: Hematological effects in female CDF1 mice at the dose of 50 ug, in red blood cells; assay type: functional; how it was run: as §2
# NCI-H522 = test: Cytotoxicity against NCI tumor panel, NCI-H522 non small-cell lung cancer cell line; assay type: functional, cell-based; details: Homo sapiens; how it was run: as §3
# MOLT-4 = test: Cytotoxicity against NCI tumor panel, MOLT-4 leukemia cell line; assay type: functional, cell-based; details: Homo sapiens; how it was run: as §3
# SN12C = test: Cytotoxicity against NCI tumor panel, SN12C renal cancer cell line; assay type: functional, cell-based; details: Homo sapiens; how it was run: as §3
# Mus musculus [11] = test: Antitumor activity in mice bearing B16BL6 melanoma at a dose of 50 ug/kg; survivors for 90 days was reported; assay type: functional; how it was run: as §1
# K562 = test: Cytotoxicity against NCI tumor panel, K-562 leukemia cell line; assay type: functional, cell-based; details: Homo sapiens; how it was run: as §3
# Mus musculus [12] = test: Haematological effects in mice dose administered intraperitoneally; assay type: functional; how it was run: as §2
# Mus musculus [13] = test: Antitumor activity was tested in mice and percent increase of life span at a dose of 50 ug/kg was reported; assay type: functional; how it was run: as §1
# UACC-62 = test: Cytotoxicity against NCI tumor panel, UACC-62 melanoma cancer cell line; assay type: functional, cell-based; details: Homo sapiens; how it was run: as §3
# M14 = test: Cytotoxicity against NCI tumor panel, M14 melanoma cancer cell line; assay type: functional, cell-based; details: Homo sapiens; how it was run: as §3
# NCI-H322M = test: Cytotoxicity against NCI tumor panel, NCI-H322M non small-cell lung cancer cell line; assay type: functional, cell-based; details: Homo sapiens; how it was run: as §3
# Mus musculus [14] = test: Antitumor activity was tested in mice and percent increase of life span at a dose of 25 ug/kg was reported; assay type: functional
smiles,measurement,setting,value
CC(=O)Nc1ccc2[nH]c(C(=O)Nc3ccc4[nH]c(C(=O)N5CC(CCl)c6c5cc(O)c5ccccc65)cc4c3)cc2c1 (configuration not stated),ILS at 0.1 mg/kg,Mus musculus [1],91%
same,Platelet,Mus musculus [2],1.1 10e6 ul-1
same,IC50,T47D,1.68 nM
same,IC50,A549,1.49 nM
same,IC50,MDA-MB-435,1.86 nM
same,IC50,U-251,0.719 nM
same,IC50,MCF7,0.476 nM
same,IC50,SF-268,0.212 nM
same,IC50,CAKI-1,4.27 nM
same,IC50,UACC-257,2.46 nM
same,IC50,HL-60,1.4 nM
same,IC50,SK-OV-3,4.33 nM
same,IC50,SW-620,2.36 nM
same,Weight,Mus musculus [3],1.1 g and 0.3 g and 0.9 g
same,IC50,CCRF-CEM,3.14 nM
same,IC50,MDA-N,2.22 nM
same,IC50,UO-31,4.05 nM
same,IC50,Hs-578T,1.63 nM
same,IC50,HOP-92,2.11 nM
same,IC50,OVCAR-8,1.6 nM
same,IC50,OVCAR-3,3.51 nM
same,IC50,RPMI-8226,8.98 nM
same,IC50,[4],0.4 nM
same,No. of survivors,Mus musculus [5],1
same,IC50,TK-10,3.13 nM
same,IC50,PC-3,2.03 nM
same,IC50,SK-MEL-28,2.21 nM
same,WBC,Mus musculus [6],13.1 10e3 ul-1
same,Dose,Mus musculus [7],0.1 mg/kg
same,% survivors,Mus musculus [8],40%
same,IC50,LOX IMVI,0.577 nM
same,MCHC,Mus musculus [9],36.7 g/dL
same,IC50,SR,0.562 nM
same,IC50,IGROV-1,1.01 nM
same,IC50,NCI-H23,1.36 nM
same,RBC,Mus musculus [10],8.72 10e6 ul-1
same,IC50,NCI-H522,0.238 nM
same,IC50,MOLT-4,0.375 nM
same,IC50,SN12C,3.01 nM
same,No. of survivors,Mus musculus [11],0
same,IC50,K562,3.76 nM
same,Dose,Mus musculus [12],0.05 mg/kg
same,ILS at 0.05 mg/kg,Mus musculus [13],59%
same,IC50,UACC-62,0.419 nM
same,IC50,M14,1.48 nM
same,IC50,NCI-H322M,2.13 nM
same,ILS,Mus musculus [14],67% and 107%

# Reference: ChEMBL document CHEMBL1133719, “Synthesis and preliminary biological evaluations of CC-1065 analogues: effects of different linkers and terminal amides on biological activity” (J Med Chem, 2000)
